Screening data: PubChem BioAssay, Broad Institute
Most compounds without a hit are left out; they make up all but 3.1% or so of the library.
HIF act: HIF pathway transcriptional activators, primary screen, cell-based, U2OS HRE-luciferase, luminescence | U2OS HRE-luciferase reporter; normalized: DMSO 0%, desferrioxamine 100% | activation, % at 7.5 µM (by protocol) | 300,000 compounds, 0.32% hits | AID 1910, 2009;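 active = mean activation of at least 10% of the iron chelator positive control signal, with at least half of replicates also reaching 10%; inconclusive = mean and replicate majority disagree about reaching 10%; inactive = mean and most replicates under 10%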
Beta apoptosis: inhibitors of cytokine-induced beta cell apoptosis, primary screen, luminescence; 300,000 compounds, 0.8% hits; protection from apoptosis, % (concentration not given with the values); AID 435005, 2010; INS-1E cytokine-induced death, ATP luminescence, 48 h; percent of positive-control rescue, neutral wells zero;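 active = Every replicate reaches about 75%, or at least half do and their mean reaches it too, limit read from the data; inconclusive = At least half of replicates reach the limit but their mean does not; inactive = Under half of replicates reach the limit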;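 also: higher means more ATP so stronger rescue from cytokine killing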
CSC inhib: cancer stem cell viability inhibitors, primary screen, luminescence. cancer stem cell-like cells viability. inhibition, % at 7.5 µM. 300,000 compounds, 1.1% hits; in the data active = inhibition above about 75%; inconclusive = no clear call, values can overlap the other calls; tested in HMLE shEcad cells
Calb FLC: C. albicans growth inhibition with fluconazole, primary screen, CaCi-2 strain, Alamar Blue fluorescence; 300,000 compounds, 0.57% hits; AID 1979, 2009; C. albicans CaCi-2 (fluconazole-resistant clinical isolate) + fluconazole, 48 h; growth inhibition, % (concentration not given with the values);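 active = growth inhibition above about 58% in most replicates, limit read from the data, passing the limit was not always enough; inconclusive = exactly half the replicates above a set limit; inactive = most replicates below a set limit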;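 also: all wells also contain fluconazole at 8 µg/ml as a sub-toxic cotreatment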
T cruzi repl: inhibitors of intracellular T. cruzi growth, primary screen, luminescence, NIH3T3 host cells; T. cruzi beta-gal in NIH3T3, 90 h; inhibition, % (concentration not given with the values); 300,000 compounds, 1.4% hits; AID 1885, 2009;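 active = mean inhibition across valid replicates above about 55%, limit read from the data; inconclusive = mean below that limit but half or more replicates reach it; inactive = mean below it, under half of replicates reach it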;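 also: signal also drops with host cell toxicity which is not excluded here; higher percent means less beta-gal luminescence so fewer parasites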
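System: mouse NIH/3T3 fibroblasts infected with β-gal-expressing T. cruzi Tulahuen C4 / Input: NIH/3T3 cells, 5,000 per well / Buffer or medium: Low-serum DMEM with 2% FBS / Probe or stimulus: 5000 reporter trypomastigotes per well / Schedule: ≥90 h infection period, 3 h prior cell attachment / Measured by: GalScreen luminescence, 60 min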
PolyA inhibitor: polyadenylation inhibitors in yeast reporter cells, primary screen, luminescence, S. cerevisiae; S. cerevisiae SKY197-pL101 polyadenylation reporter, beta-gal luminescence; efflux-impaired pdr1/pdr3 knockout yeast; score 100 = 6 SD above DMSO; 300,000 compounds, 0.02% hits; activity score, % at 12 µM; AID 1875, 2009;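 active = lowest replicate activity score at least 50, where 100 means six control SD above control mean; inconclusive = lowest score under 50 but half or more replicates reach 50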;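 also: yeast exposed to compound for 9 h at 30 °C; higher score means more reporter readthrough which indicates perturbed polyadenylation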
Hits are given with their value; 0 = inactive; ? = inconclusive; - = no result given.

SMILES | HIF act | Beta apoptosis | CSC inhib | Calb FLC | T cruzi repl | PolyA inhibitor
CCSc1ncc(/C=N/Nc2ccc(Cl)cc2)n1C | 0 | 0 | 92.9 | 0 | 0 | 0
CC(=O)Nc1ccc(OS(=O)(=O)c2ccc([N+](=O)[O-])cc2)cc1 | 0 | 0 | 0 | 0 | 71 | 0
O=C(CCl)N(c1ccc(Cl)cc1)c1c[nH]c2ccccc12 | 0 | 0 | 88 | 113 | 58 | 0
Cc1c(Cc2ccccc2)c(NCCN(C)C)n2c(nc3ccccc32)c1C#N | 0 | 0 | 0 | 0 | 56 | 0
O=C1c2ccncc2C(=O)N1CNc1ccc(Cl)cc1 | 0 | 0 | 0 | 0 | 0 | 0
Cc1ccc(C(=O)Nc2ncc(Cc3ccc(F)cc3)s2)o1 | 0 | 0 | 120 | 0 | 0 | 0
CC(=O)c1cccc(N(C(=O)c2ccccn2)C(C(=O)NC2CCCCC2)c2ccccc2)c1 (stereo not drawn) | 38.6 | 0 | - | 0 | 0 | 0
CN(C)CCNC(=O)Cn1ccc2cc(S(=O)(=O)N3CCCCCC3)ccc21 | 0 | 0 | 0 | 0 | 0 | 0
Cc1c(-c2ccccc2)nc2ccccc2c1C(=O)Nc1ccncc1 | 0 | 0 | 0 | 0 | 0 | 0
CCn1c(=NC(=O)c2ccc(S(=O)(=O)N(C)C)cc2)sc2cccc(OC)c21 | 0 | 0 | 0 | 0 | ? | 0
N#C/C(=C\c1cccnc1)c1ccccn1 | 0 | 0 | 0 | 0 | 0 | 0
O=C(Nc1ccccc1)Nc1cc(Cl)cc(Cl)c1 | 0 | 0 | 81 | 0 | ? | 0
CC(OC(=O)CCCN=C1NS(=O)(=O)c2ccccc21)C(=O)Nc1ccccc1[N+](=O)[O-] (stereo not drawn) | 0 | - | 0 | 0 | 0 | 0
O=C(c1cc(COc2cccc3cnccc23)on1)N1CCC(c2ccccc2Cl)C1 (stereo not drawn) | 0 | 0 | 0 | 0 | 63.4 | 0
O=C(NCCCN1CCN(c2ccc(F)cc2)CC1)C1CCCN(c2ncnc3c2nc2n3CCCCC2)C1 (stereo not drawn) | 0 | 0 | 0 | 0 | 0 | 0
Cc1ccc(CNc2ccc(N3CCOCC3)cc2)s1 | 0 | 0 | 0 | 0 | 0 | 0
CCNc1nc(OC)nc(SCC(=O)Nc2ccccc2)n1 | 0 | 0 | 0 | 0 | 0 | 0
COc1ccccc1N1CCN(CCCNC(=O)C2CCCN(c3ncnc4c3nc3n4CCCCC3)C2)CC1 (stereo not drawn) | 134 | 0 | 0 | 0 | 0 | 0
COC(=O)c1c(NC(=O)c2ccco2)sc2c1CCC2 | 0 | 0 | 76 | 0 | 0 | 0
Cc1ccc(NC(=S)N/N=C/c2c(Cl)cccc2Cl)c(C)c1 | 0 | 0 | 101.2 | 0 | 0 | 0
CC(=O)C1=C(C)NC(SCC(=O)c2ccc(Cl)cc2Cl)=C(C#N)C1c1ccco1 (stereo not drawn) | 0 | 104.6 | 0 | 0 | 66.3 | 0
O=C1c2cccc3cccc(c23)C(=O)N1CC1CCN(CC(O)COc2ccc3ccccc3c2)CC1 (stereo not drawn) | 0 | 0 | 103.2 | 0 | 65.9 | 0
CC(=O)C1C(c2ccc(Cl)cc2)c2c(noc2C)CC1(C)O (stereo not drawn) | 0 | 0 | 0 | 0 | 0 | 0
C=CCc1cccc(/C=N/NC(=O)CNc2ccccc2OC)c1O | 0 | 0 | 0 | 93 | 65 | 0
CCCCCC(=O)NNC(=S)NC(=O)c1ccccc1[N+](=O)[O-] | 0 | 0 | 0 | 0 | 0 | 0
SMILES | HIF act | Beta apoptosis | CSC inhib | Calb FLC | T cruzi repl | PolyA inhibitor
CS/C(Nc1cc(Cl)ccc1Cl)=C(/C#N)C(=O)c1ccco1 | 0 | 0 | 0 | 0 | 0 | 0
Cc1ccc(C)c(NC(=O)c2ccccc2C(=O)c2ccccc2)c1 | 0 | - | 0 | 0 | 0 | 0
Cc1ccc(C(=O)COc2cc(C)nc3nncn23)cc1 | 0 | 0 | 0 | 0 | 0 | 0
c1cc2c3c(cccc3c1)C(N1CCOCC1)=N2 | 0 | 0 | 0 | 0 | 0 | 0
Cc1ccc(NC(=S)NNC(=S)Nc2cccc(C(F)(F)F)c2)cc1 | 0 | 0 | 0 | 0 | 0 | 0
CN(C)S(=O)(=O)c1cccc(NC(=O)CSc2cccc3cccnc23)c1 | 0 | - | 84.1 | 0 | 60.2 | 0
CCn1c(=O)c(C(=O)CN(C)Cc2cccc(OC)c2OC)c(N)n(Cc2ccccc2)c1=O | 0 | 0 | 0 | 0 | 0 | 0
O=C(Nc1cc(Cl)cc(Cl)c1)c1ccc(Cn2c(=O)[nH]c3ccsc3c2=O)cc1 | 0 | 0 | ? | 0 | 0 | 0
